# Test results from ChEMBL document CHEMBL1151854, “Dendrimers ended by non-symmetrical azadiphosphonate groups: synthesis and immunological properties” (Bioorg Med Chem Lett, 2009).
# Activity calls are given as the source filed them. No cut-off for these calls is given here.
# Assays:
# PBMC [1] = assay: Activation of human PBMC assessed as down-regulation of HLA-DR expression by flow cytometry; type: functional, cell-based
# How it was run: (§1)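 Fresh blood from healthy adult donors; PBMC isolated on Ficoll-Paque gradient (800 g, 30 min, room temperature), washed twice and cultured at 1.5 million cells/mL in RPMI 1640 with penicillin/streptomycin, 1 mM pyruvate and 10% heat-inactivated FCS. Sterile-filtered dendrimer was added at the final concentration. Monocytes were gated by morphology. The readout was HLA-DR (FITC) or CD14 (PE-Pc5) staining, given as the mfi ratio versus isotype control. Three donors were tested.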
# PBMC [2] = assay: Activation of human PBMC assessed as down-regulation of HLA-DR expression after 4 days by flow cytometry; type: functional, cell-based; how it was run: as §1
# PBMC [3] = assay: Activation of human PBMC assessed as occurrence of bigger and granular monocytes by flow cytometry; type: functional, cell-based
# How it was run: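 Donor PBMC were prepared on Ficoll-Paque and cultured in complete RPMI 1640 (10% heat-inactivated FCS, 1.5 million cells/mL) with sterile-filtered dendrimer at the final concentration. By flow cytometry (LSR-II), monocytes were selected on scatter morphology, and the read-out was an increase in cell size and granularity.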
# PBMC [4] = assay: Activation of human PBMC assessed as down-regulation of CD14 expression at 2 uM after 4 days by flow cytometry; type: functional, cell-based; how it was run: as §1
# PBMC [5] = assay: Activation of human PBMC assessed as down-regulation of HLA-DR expression at 20 uM after 4 days by flow cytometry; type: functional, cell-based; how it was run: as §1
# PBMC [6] = assay: Activation of human PBMC assessed as down-regulation of CD14 expression at 20 uM after 4 days by flow cytometry; type: functional, cell-based; how it was run: as §1
# PBMC [7] = assay: Activation of human PBMC assessed as down-regulation of HLA-DR expression at 2 uM after 4 days by flow cytometry; type: functional, cell-based; how it was run: as §1
# PBMC [8] = assay: Activation of human PBMC assessed as down-regulation of CD14 expression by flow cytometry; type: functional, cell-based; how it was run: as §1
# [9] = Solubility in water; type: physicochemical; settings: buffer
# PBMC [10] = assay: Activation of human PBMC assessed as down-regulation of CD14 expression after 4 days by flow cytometry; type: functional, cell-based; how it was run: as §1
# PBMC [11] = assay: Cytotoxicity against long-lasting cultures of human PBMC; type: cell-based
Structure (SMILES),Activity (PBMC [1]),Activity (PBMC [2]),Activity (PBMC [3]),Activity (PBMC [4]),Activity (PBMC [5]),Activity (PBMC [6]),Activity (PBMC [7]),Activity (PBMC [8]),solubility [9],Activity (PBMC [10]),Activity (PBMC [11])
C=CCN(CP(=O)([O-])O)C(c1ccc(OP(=S)(Oc2ccc(C(N(CC=C)CP(=O)([O-])O)P(=O)([O-])O)cc2)N(C)/N=C/c2ccc(OP3(Oc4ccc(/C=N/N(C)P(=S)(Oc5ccc(C(N(CC=C)CP(=O)([O-])O)P(=O)([O-])O)cc5)Oc5ccc(C(N(CC=C)CP(=O)([O-])O)P(=O)([O-])O)cc5)cc4)=NP(Oc4ccc(/C=N/N(C)P(=S)(Oc5ccc(C(N(CC=C)CP(=O)([O-])O)P(=O)([O-])O)cc5)Oc5ccc(C(N(CC=C)CP(=O)([O-])O)P(=O)([O-])O)cc5)cc4)(Oc4ccc(/C=N/N(C)P(=S)(Oc5ccc(C(N(CC=C)CP(=O)([O-])O)P(=O)([O-])O)cc5)Oc5ccc(C(N(CC=C)CP(=O)([O-])O)P(=O)([O-])O)cc5)cc4)=NP(Oc4ccc(/C=N/N(C)P(=S)(Oc5ccc(C(N(CC=C)CP(=O)([O-])O)P(=O)([O-])O)cc5)Oc5ccc(C(N(CC=C)CP(=O)([O-])O)P(=O)([O-])O)cc5)cc4)(Oc4ccc(/C=N/N(C)P(=S)(Oc5ccc(C(N(CC=C)CP(=O)([O-])O)P(=O)([O-])O)cc5)Oc5ccc(C(N(CC=C)CP(=O)([O-])O)P(=O)([O-])O)cc5)cc4)=N3)cc2)cc1)P(=O)([O-])O.[Na+].[Na+].[Na+].[Na+].[Na+].[Na+].[Na+].[Na+].[Na+].[Na+].[Na+].[Na+].[Na+].[Na+].[Na+].[Na+].[Na+].[Na+].[Na+].[Na+].[Na+].[Na+].[Na+].[Na+] (stereo not drawn),Active,Dose-dependent effect,Active,Active,Active,Active,Active,Active,Soluble,Dose-dependent effect,–
CN(CP(=O)(O)O)C(c1ccc(OP(=S)(Oc2ccc(C(N(C)CP(=O)(O)O)P(=O)(O)O)cc2)N(C)/N=C/c2ccc(OP3(Oc4ccc(/C=N/N(C)P(=S)(Oc5ccc(C(N(C)CP(=O)(O)O)P(=O)(O)O)cc5)Oc5ccc(C(N(C)CP(=O)(O)O)P(=O)(O)O)cc5)cc4)=NP(Oc4ccc(/C=N/N(C)P(=S)(Oc5ccc(C(N(C)CP(=O)(O)O)P(=O)(O)O)cc5)Oc5ccc(C(N(C)CP(=O)(O)O)P(=O)(O)O)cc5)cc4)(Oc4ccc(/C=N/N(C)P(=S)(Oc5ccc(C(N(C)CP(=O)(O)O)P(=O)(O)O)cc5)Oc5ccc(C(N(C)CP(=O)(O)O)P(=O)(O)O)cc5)cc4)=NP(Oc4ccc(/C=N/N(C)P(=S)(Oc5ccc(C(N(C)CP(=O)(O)O)P(=O)(O)O)cc5)Oc5ccc(C(N(C)CP(=O)(O)O)P(=O)(O)O)cc5)cc4)(Oc4ccc(/C=N/N(C)P(=S)(Oc5ccc(C(N(C)CP(=O)(O)O)P(=O)(O)O)cc5)Oc5ccc(C(N(C)CP(=O)(O)O)P(=O)(O)O)cc5)cc4)=N3)cc2)cc1)P(=O)(O)O (stereo not drawn),–,–,–,Active,Active,Active,Active,–,–,–,–
CCCCN(CP(=O)([O-])O)C(c1ccc(OP(=S)(Oc2ccc(C(N(CCCC)CP(=O)([O-])O)P(=O)([O-])O)cc2)N(C)/N=C/c2ccc(OP3(Oc4ccc(/C=N/N(C)P(=S)(Oc5ccc(C(N(CCCC)CP(=O)([O-])O)P(=O)([O-])O)cc5)Oc5ccc(C(N(CCCC)CP(=O)([O-])O)P(=O)([O-])O)cc5)cc4)=NP(Oc4ccc(/C=N/N(C)P(=S)(Oc5ccc(C(N(CCCC)CP(=O)([O-])O)P(=O)([O-])O)cc5)Oc5ccc(C(N(CCCC)CP(=O)([O-])O)P(=O)([O-])O)cc5)cc4)(Oc4ccc(/C=N/N(C)P(=S)(Oc5ccc(C(N(CCCC)CP(=O)([O-])O)P(=O)([O-])O)cc5)Oc5ccc(C(N(CCCC)CP(=O)([O-])O)P(=O)([O-])O)cc5)cc4)=NP(Oc4ccc(/C=N/N(C)P(=S)(Oc5ccc(C(N(CCCC)CP(=O)([O-])O)P(=O)([O-])O)cc5)Oc5ccc(C(N(CCCC)CP(=O)([O-])O)P(=O)([O-])O)cc5)cc4)(Oc4ccc(/C=N/N(C)P(=S)(Oc5ccc(C(N(CCCC)CP(=O)([O-])O)P(=O)([O-])O)cc5)Oc5ccc(C(N(CCCC)CP(=O)([O-])O)P(=O)([O-])O)cc5)cc4)=N3)cc2)cc1)P(=O)([O-])O.[Na+].[Na+].[Na+].[Na+].[Na+].[Na+].[Na+].[Na+].[Na+].[Na+].[Na+].[Na+].[Na+].[Na+].[Na+].[Na+].[Na+].[Na+].[Na+].[Na+].[Na+].[Na+].[Na+].[Na+] (stereo not drawn),Active,–,Active,Active,Active,Active,Active,Active,Soluble,–,Toxic
